Measurements published in ChEMBL document CHEMBL5303300, “EUbOPEN Chemogenomics Library - Multiplex” (2023).
Several values for one entry are separate records, joined by “and”; a condition that tells them apart may be missing. Equal entries are not always repeated.

Assays:
Format in all cases: toxicity, cell-based
[1] = test system: Fibroblast; test: Multiplex assay against human fibroblast; settings: number of replicates 2
Summary of the method: (§1)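 Cells stained live at seeding with Hoechst33342, BioTracker Green Microtubule Cytoskeleton Dye, MitoTracker Red and Annexin V Alexa Fluor 680 were imaged on a CQ1 microscope at 37°C and 5% CO2 after compound addition. Their classification by CellPathfinder machine-learning gating ran from Hoechst high-intensity objects versus normal cells, to healthy, pyknosed or fragmented nuclei among normal cells, to mitotic or apoptotic among pyknosed cells. Tubulin, mitochondrial-mass and membrane-permeability phenotypes are per cents of healthy-nucleus cells.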

[2] = test system: HEK-293T; test: Multiplex assay against HEK293T; settings: human, number of replicates 2; summary of the method: as §1
[3] = test system: U2OS; test: Multiplex assay against U2OS; settings: human, number of replicates 2; summary of the method: as §1
[4] = 12 h, 1 µM, compound concentration 1 uM
[5] = 12 h, 10 µM, compound concentration 10 uM
[6] = 24 h, 1 µM, compound concentration 1 uM
[7] = 24 h, 10 µM, compound concentration 10 uM
[8] = 48 h, 1 µM, compound concentration 1 uM
[9] = 48 h, 10 µM, compound concentration 10 uM

Question: What does the source list for `CN(C)CCCN1c2ccccc2Sc2ccc(Cl)cc21.Cl` [CHLORPROMAZINE HYDROCHLORIDE]?
Answer: Population Apoptotic (%) [1, 4]: 40% and 38%; Population Fragmented Nuclei (%) [1, 4]: 16% and 14%; Population Healthy Nuclei (%) [1, 4]: 51% and 64%; Population Hoechst High Intensity Objects (%) [1, 4]: 0%; Population Membrane Permeable-Phenotype (%) [1, 4]: 7% and 5%; Population Mitochondria Different-Phenotype (%) [1, 4]: 1% and 2%; Population Mitotic Cells (%) [1, 4]: 59% and 61%; Population Normal (%) [1, 4]: 100%; Population Pyknosed Nuclei (%) [1, 4]: 32% and 21%; Population Tubulin-Different-Phenotype (%) [1, 4]: 14% and 13%; Total Cell Count [1, 4]: 190 and 200; Population Apoptotic (%) [1, 5]: 52% and 41%; Population Fragmented Nuclei (%) [1, 5]: 15% and 22%; Population Healthy Nuclei (%) [1, 5]: 65% and 62%; Population Hoechst High Intensity Objects (%) [1, 5]: 0%; Population Membrane Permeable-Phenotype (%) [1, 5]: 5% and 1%; Population Mitochondria Different-Phenotype (%) [1, 5]: 5% and 9%; Population Mitotic Cells (%) [1, 5]: 47% and 58%; Population Normal (%) [1, 5]: 99% and 100%; Population Pyknosed Nuclei (%) [1, 5]: 19% and 14%; Population Tubulin-Different-Phenotype (%) [1, 5]: 45% and 36%; Total Cell Count [1, 5]: 187 and 323; Population Apoptotic (%) [1, 6]: 64% and 46%; Population Fragmented Nuclei (%) [1, 6]: 15% and 17%; Population Healthy Nuclei (%) [1, 6]: 58% and 66%; Population Hoechst High Intensity Objects (%) [1, 6]: 0%; Population Membrane Permeable-Phenotype (%) [1, 6]: 13% and 6%; Population Mitochondria Different-Phenotype (%) [1, 6]: 1% and 3%; Population Mitotic Cells (%) [1, 6]: 35% and 53%; Population Normal (%) [1, 6]: 100%; Population Pyknosed Nuclei (%) [1, 6]: 25% and 16%; Population Tubulin-Different-Phenotype (%) [1, 6]: 23% and 12%; Total Cell Count [1, 6]: 206 and 196; Population Apoptotic (%) [1, 7]: 80% and 58%; Population Fragmented Nuclei (%) [1, 7]: 15% and 24%; Population Healthy Nuclei (%) [1, 7]: 72% and 65%; Population Hoechst High Intensity Objects (%) [1, 7]: 1%; Population Membrane Permeable-Phenotype (%) [1, 7]: 2% and 1%; Population Mitochondria Different-Phenotype (%) [1, 7]: 16% and 15%; Population Mitotic Cells (%) [1, 7]: 19% and 41%; Population Normal (%) [1, 7]: 98%; Population Pyknosed Nuclei (%) [1, 7]: 11% and 10%; Population Tubulin-Different-Phenotype (%) [1, 7]: 49% and 42%; Total Cell Count [1, 7]: 187 and 299; Population Apoptotic (%) [1, 8]: 82% and 60%; Population Fragmented Nuclei (%) [1, 8]: 19% and 15%; Population Healthy Nuclei (%) [1, 8]: 60% and 71%; Population Hoechst High Intensity Objects (%) [1, 8]: 0%; Population Membrane Permeable-Phenotype (%) [1, 8]: 7% and 4%; Population Mitochondria Different-Phenotype (%) [1, 8]: 4% and 1%; Population Mitotic Cells (%) [1, 8]: 17% and 39%; Population Normal (%) [1, 8]: 99%; Population Pyknosed Nuclei (%) [1, 8]: 20% and 12%; Total Cell Count [1, 8]: 195 and 226; Population Apoptotic (%) [1, 9]: 73% and 90%; Population Fragmented Nuclei (%) [1, 9]: 23% and 32%; Population Healthy Nuclei (%) [1, 9]: 67% and 57%; Population Hoechst High Intensity Objects (%) [1, 9]: 1% and 0%; Population Membrane Permeable-Phenotype (%) [1, 9]: 2%; Population Mitochondria Different-Phenotype (%) [1, 9]: 5% and 7%; Population Mitotic Cells (%) [1, 9]: 26% and 9%; Population Normal (%) [1, 9]: 99%; Population Pyknosed Nuclei (%) [1, 9]: 9%; Population Tubulin-Different-Phenotype (%) [1, 9]: 33% and 34%; Total Cell Count [1, 9]: 201 and 323; Population Apoptotic (%) [2, 4]: 54% and 40%; Population Fragmented Nuclei (%) [2, 4]: 3% and 4%; Population Healthy Nuclei (%) [2, 4]: 81% and 82%; Population Hoechst High Intensity Objects (%) [2, 4]: 13% and 8%; Population Membrane Permeable-Phenotype (%) [2, 4]: 1% and 2%; Population Mitochondria Different-Phenotype (%) [2, 4]: 25% and 15%; Population Mitotic Cells (%) [2, 4]: 45% and 59%; Population Normal (%) [2, 4]: 86% and 91%; Population Pyknosed Nuclei (%) [2, 4]: 14% and 12%; Population Tubulin-Different-Phenotype (%) [2, 4]: 53% and 48%; Total Cell Count [2, 4]: 443 and 595; Population Apoptotic (%) [2, 5]: 55%; Population Fragmented Nuclei (%) [2, 5]: 1% and 2%; Population Healthy Nuclei (%) [2, 5]: 80% and 78%; Population Hoechst High Intensity Objects (%) [2, 5]: 9% and 6%; Population Membrane Permeable-Phenotype (%) [2, 5]: 2%; Population Mitochondria Different-Phenotype (%) [2, 5]: 40% and 53%; Population Mitotic Cells (%) [2, 5]: 44%; Population Normal (%) [2, 5]: 90% and 93%; Population Pyknosed Nuclei (%) [2, 5]: 17% and 19%; Population Tubulin-Different-Phenotype (%) [2, 5]: 83% and 88%; Total Cell Count [2, 5]: 580 and 531; Population Apoptotic (%) [2, 6]: 57% and 47%; Population Fragmented Nuclei (%) [2, 6]: 7% and 5%; Population Healthy Nuclei (%) [2, 6]: 80% and 88%; Population Hoechst High Intensity Objects (%) [2, 6]: 5% and 7%; Population Membrane Permeable-Phenotype (%) [2, 6]: 1%; Population Mitochondria Different-Phenotype (%) [2, 6]: 12% and 4%; Population Mitotic Cells (%) [2, 6]: 42% and 52%; Population Normal (%) [2, 6]: 94% and 92%; Population Pyknosed Nuclei (%) [2, 6]: 11% and 6%; Population Tubulin-Different-Phenotype (%) [2, 6]: 36% and 29%; Total Cell Count [2, 6]: 621 and 951; Population Apoptotic (%) [2, 7]: 67% and 63%; Population Fragmented Nuclei (%) [2, 7]: 4%; Population Healthy Nuclei (%) [2, 7]: 81% and 82%; Population Hoechst High Intensity Objects (%) [2, 7]: 6% and 9%; Population Membrane Permeable-Phenotype (%) [2, 7]: 1%; Population Mitochondria Different-Phenotype (%) [2, 7]: 46% and 48%; Population Mitotic Cells (%) [2, 7]: 32% and 36%; Population Normal (%) [2, 7]: 93% and 90%; Population Pyknosed Nuclei (%) [2, 7]: 14% and 13%; Population Tubulin-Different-Phenotype (%) [2, 7]: 86% and 82%; Total Cell Count [2, 7]: 619 and 581; Population Apoptotic (%) [2, 8]: 31% and 16%; Population Fragmented Nuclei (%) [2, 8]: 9% and 8%; Population Healthy Nuclei (%) [2, 8]: 85% and 87%; Population Hoechst High Intensity Objects (%) [2, 8]: 8% and 10%; Population Membrane Permeable-Phenotype (%) [2, 8]: 5% and 3%; Population Mitochondria Different-Phenotype (%) [2, 8]: 1% and 0%; Population Mitotic Cells (%) [2, 8]: 68% and 83%; Population Normal (%) [2, 8]: 91% and 89%; Population Pyknosed Nuclei (%) [2, 8]: 5% and 3%; Population Tubulin-Different-Phenotype (%) [2, 8]: 14% and 11%; Total Cell Count [2, 8]: 1435 and 2116; Population Apoptotic (%) [2, 9]: 44% and 58%; Population Fragmented Nuclei (%) [2, 9]: 5% and 6%; Population Healthy Nuclei (%) [2, 9]: 86% and 85%; Population Hoechst High Intensity Objects (%) [2, 9]: 9% and 10%; Population Membrane Permeable-Phenotype (%) [2, 9]: 4% and 6%; Population Mitochondria Different-Phenotype (%) [2, 9]: 8% and 12%; Population Mitotic Cells (%) [2, 9]: 55% and 41%; Population Normal (%) [2, 9]: 90% and 89%; Population Pyknosed Nuclei (%) [2, 9]: 8%; Population Tubulin-Different-Phenotype (%) [2, 9]: 64% and 60%; Total Cell Count [2, 9]: 952 and 839; Population Healthy Nuclei (%) [3, 4]: 42% and 81%; Population Hoechst High Intensity Objects (%) [3, 4]: 0%; Population Membrane Permeable-Phenotype (%) [3, 4]: 0% and 1%; Population Mitochondria Different-Phenotype (%) [3, 4]: 0% and 2%; Population Normal (%) [3, 4]: 100%; Population Pyknosed Nuclei (%) [3, 4]: 7% and 15%; Population Tubulin-Different-Phenotype (%) [3, 4]: 100% and 81%; Population Healthy Nuclei (%) [3, 5]: 49% and 77%; Population Hoechst High Intensity Objects (%) [3, 5]: 0% and 1%; Population Membrane Permeable-Phenotype (%) [3, 5]: 6% and 3%; Population Mitotic Cells (%) [3, 5]: 80% and 36%; Population Normal (%) [3, 5]: 100% and 98%; Population Pyknosed Nuclei (%) [3, 5]: 8% and 17%; Population Tubulin-Different-Phenotype (%) [3, 5]: 36% and 42%; Population Healthy Nuclei (%) [3, 6]: 53% and 88%; Population Hoechst High Intensity Objects (%) [3, 6]: 0%; Population Membrane Permeable-Phenotype (%) [3, 6]: 0% and 2%; Population Mitochondria Different-Phenotype (%) [3, 6]: 0% and 1%; Population Mitotic Cells (%) [3, 6]: 0% and 24%; Population Normal (%) [3, 6]: 100%; Population Pyknosed Nuclei (%) [3, 6]: 0% and 9%; Population Tubulin-Different-Phenotype (%) [3, 6]: 87% and 85%; Population Apoptotic (%) [3, 7]: 63% and 64%; Population Healthy Nuclei (%) [3, 7]: 39% and 73%; Population Hoechst High Intensity Objects (%) [3, 7]: 0%; Population Membrane Permeable-Phenotype (%) [3, 7]: 3%; Population Mitochondria Different-Phenotype (%) [3, 7]: 12% and 19%; Population Mitotic Cells (%) [3, 7]: 36% and 35%; Population Normal (%) [3, 7]: 100% and 99%; Population Pyknosed Nuclei (%) [3, 7]: 14% and 20%; Population Tubulin-Different-Phenotype (%) [3, 7]: 32% and 51%; Population Healthy Nuclei (%) [3, 8]: 55% and 88%; Population Hoechst High Intensity Objects (%) [3, 8]: 0%; Population Normal (%) [3, 8]: 100%; Population Pyknosed Nuclei (%) [3, 8]: 3% and 7%; Population Tubulin-Different-Phenotype (%) [3, 8]: 100% and 88%; Population Apoptotic (%) [3, 9]: 92% and 74%; Population Healthy Nuclei (%) [3, 9]: 34% and 66%; Population Hoechst High Intensity Objects (%) [3, 9]: 0%; Population Membrane Permeable-Phenotype (%) [3, 9]: 7% and 4%; Population Mitochondria Different-Phenotype (%) [3, 9]: 7%; Population Normal (%) [3, 9]: 100% and 99%; Population Pyknosed Nuclei (%) [3, 9]: 16% and 24%; Population Tubulin-Different-Phenotype (%) [3, 9]: 51% and 55%
